Measured values from publication PMC4383763 (Journal of clinical pharmacology, 2013).

Experiments:
[1] = tested on: APAP-induced liver injury in mice; settings: cited from earlier work; for effect of drug vehicles on APAP-induced liver injury: mouse model
[2] = subjects who received 2 months of cimetidine; cited from earlier work
Cultured hepatocytes = settings: in the presence of PG; cited from earlier work
[3] = assumed for the prediction, no reference given; cited from earlier work
[4] = Plasma propylene glycol concentration by GC-FID after APAP preparation; assay type: in vivo, human
In short: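 Crossover in volunteers given tablet or liquid APAP formulations (liquid contains 5% v/v PG), 15 mg/kg orally after a 1 h fast, on separate visits. Blood held refrigerated ≤24 h, then plasma separated by centrifugation and stored at -80 °C. PG was measured by GC-FID, first in 0–120 min samples from three subjects, then in all 30 min samples. LOD 5.0 mg/dL.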

CYP2E1 = settings: cited from earlier work

CN(C)C=O [dimethylformamide]
effect of drug vehicles on APAP-induced liver injury [1]: protective

C[S+](C)[O-] [dimethylsulfoxide]
effect of drug vehicles on APAP-induced liver injury [1]: protective

CN/C(=N/CCSCc1nc[nH]c1C)NC#N [cimetidine]
urinary APAP-mercapturate following therapeutic APAP dosing [2]: decreased

CC(O)CO (stereo not drawn) [PG, propylene glycol]
susceptibility of cultured hepatocytes to APAP-induced necrosis (Cultured hepatocytes): less susceptible
volume of distribution of PG [3]: 0.58 L/kg
hepatocellular damage following a toxic APAP dose ([1]; mice pretreated with the substance): reduced hepatocellular damage
effect of drug vehicles on APAP-induced liver injury [1]: protective
maximum PG concentration in plasma ([4]; 30-minute samples after liquid preparation): 9.1 mg/dL
PG detected in 30-minute samples ([4]; following ingestion of the liquid preparation, limit of detection 5.0 mg/dL): 9 out of 15
PG detected in samples ([4]; solid group, limit of detection 5.0 mg/dL): none
type of CYP2E1 inhibition (CYP2E1): competitive inhibitor

CCO [ethanol]
effect of drug vehicles on APAP-induced liver injury [1]: protective
